Tests used:
INS-1E cells = experiment: Glucose-stimulated insulin secretion assay; format: cell-based
How it was run: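 Lentivirally transduced proinsulin-NanoLuc INS-1E cells were plated overnight (37 °C, 5% CO₂), washed, and held 1 h in KRB (HEPES, BSA) with 2.8 mM glucose. They got peptide for 5 min (2 μM; 5 or 10 μM in one set; DMSO mock), then 20 min in KRB with 20 mM glucose, or 2.8 mM as control. Supernatant luciferase read with coelenterazine.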

[1] = Partitioning and budding in phase-separated GUVs; details: for inward budding from the Ld phase of phase-separated GUVs: 10 μM Cy-5-labeled peptide, 30 min
How it was run: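 Peptide was applied to the GUVs for 30 min before imaging. Fluorescein at 0.3 μM was added to the external buffer to mark true inward budding, seen as fluorescein-containing intraluminal vesicles.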

For Cy5-CVWSLFNTLFM [AH(59-68)], the “binding to the plasma membrane of INS-1E cells” value (INS-1E cells; cells pretreated with peptide) was “effectively bound to the plasma membrane”.

For Cy5-DHVVWSLFNTLFMNPC [AH(56-71)], the “binding of peptide to GUVs in the absence of cholesterol” value (Inward budding; GUVs without cholesterol) was “not affected”, the “inward budding of GUVs without cholesterol containing DOPE” value (Inward budding; GUVs without cholesterol, DOPE 20 mol%) was “could be rescued” and the “inward budding of GUVs without cholesterol” value (Inward budding; peptide added to GUVs without cholesterol) was “failed to induce efficient inward budding”. The “inward budding from the Ld phase of phase-separated GUVs” value [1] was “caused inward budding from this domain”.

In the case of “Cy5-LVWHMFLSDNFTNPV [Scrambled AH(56-71)]”, the “inward budding from the Ld phase of phase-separated GUVs” value [1] was “failed to cause inward budding from this phase”.

In the case of “FITC-Ahx-DHVVWSLFNTLFMNPC(PAL)CLGF [AH(56-75)]”, the “phase partitioning in phase-separated GUVs” value ([1]; fluorescently-tagged peptide palmitoylated at Cys71) was “clearly partitioned to the Ld phase and appeared to concentrate at the phase boundary”.

In the case of lyso-PC [LPC, reference compound], the “budding of GUV membrane on addition of lipid” value (Inward budding; LPC titrated on preformed GUVs containing POPC and cholesterol) was “outward budding of the GUV membrane in an LPC dose-dependent manner” and the glucose-stimulated insulin secretion (INS-1E cells; cells pretreated with 20 μM LPC) was “promoted insulin secretion”.
